Assays:
[1] = Cytotoxicity against African green monkey Vero cells assessed as reduction in cell viability by measuring ATP level after 72 hrs by Celltiter-Glo assay; type: cell-based; conditions: chlorocebus sabaeus
In short: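 Vero cells seeded at 1.5 × 10⁴ cells/well, exposed 24 h later to 1.95–500 µM compound for 72 h at 37 °C. Viability read as ATP luminescence (CellTiter-Glo). DMSO ≤1% as control. CC50 from linear regression; at least three independent assays in duplicate.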

Trypanosoma cruzi [2] = assay: Trypanocidal activity against Trypanosoma cruzi Y strain bloodstream trypomastigotes isolated from infected Swiss webster mouse cardiac cells assessed as reduction in parasite viability after 24 hrs by Celltiter-Glo assay; type: functional, organism-based
In short: (§1)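 Trypomastigotes at 1 × 10⁶ parasites/well treated 24 h at 37 °C with 0.41–100 µM compound. Y strain viability read by ATP luminescence (CellTiter-Glo); Dm28c-Luc viability read by luciferase activity. IC50/IC90 by linear regression. Benznidazole positive and DMSO ≤1% negative controls.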

Trypanosoma cruzi [3] = assay: Trypanocidal activity against luciferase expressing Trypanosoma cruzi Dm28c trypomastigotes isolated from infected Vero cells assessed as reduction in parasite viability after 24 hrs by luciferase-luminescence assay; type: functional, organism-based; in short: as §1
Trypanosoma cruzi [4] = assay: Trypanocidal activity against intracellular amastigote stage of luciferase expressing Trypanosoma cruzi Dm28c infected in Vero cells assessed as reduction in parasite viability after 72 hrs in presence of luciferin by luciferase luminescence analysis
[5] = Selectivity index, ratio of CC50 for African green monkey Vero cells to IC50 for Trypanosoma cruzi Y strain bloodstream trypomastigotes isolated from infected Swiss webster mouse cardiac cells; type: toxicity; conditions: read-out: Ratio CC50/IC50
[6] = Selectivity index, ratio of CC50 for African green monkey Vero cells to IC50 for intracellular amastigote stage of luciferase expressing Trypanosoma cruzi Dm28c infected in Vero cells; type: toxicity, cell-based; conditions: read-out: Ratio CC50/IC50
[7] = Selectivity index, ratio of CC50 for African green monkey Vero cells to IC50 for luciferase expressing Trypanosoma cruzi Dm28c trypomastigotes isolated from infected Vero cells; type: toxicity; conditions: read-out: Ratio CC50/IC50
[8] = Cytotoxicity against mouse cardiomyocytes infected with intracellular amastigote stage of Trypanosoma cruzi Y strain assessed as reduction in cardiomyocyte viability after 72 hrs by Celltiter-Glo assay; type: cell-based, Cardiac Muscle Cell
In short: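 Primary heart muscle cells from 18-day mouse fetuses, dissociated with trypsin/collagenase II, grown in DMEM with 7% FBS, 2% chicken embryo extract, 1 mM L-glutamine, antibiotics, 37 °C, 5% CO₂. Plated at 5 × 10⁴ cells/well and treated 72 h. Viability read by ATP luminescence. CC50 from linear regression; DMSO ≤1% control; at least three independent assays in duplicate.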

[9] = Selectivity index, ratio of CC50 for mouse cardiomyocyte infected with intracellular amastigote stage of Trypanosoma cruzi Y strain to IC50 for amastigote stage of Trypanosoma cruzi Y strain; type: toxicity, cell-based; conditions: read-out: Ratio CC50/IC50
Trypanosoma cruzi [10] = assay: Potency index, ratio of compound IC90 to benznidazole IC90 for Trypanocidal activity against intracellular amastigote stage of luciferase expressing Trypanosoma cruzi Dm28c infected in Vero cells; type: functional
Cruzipain [11] = biological target: T1, Cruzipain (Trypanosoma cruzi, UniProt P25779); assay: Inhibition of Trypanosoma cruzi cruzipain assessed as reduction in enzymatic activity using Z-FR-AMC fluorogenic peptide substrate incubated for 45 mins by spectrophotometry analysis
In short: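 Soluble trypomastigote protein extract (lysis in Tris pH 8.0/NaCl/glycerol/Triton X-100, 25,000 g supernatant) used as enzyme source. Incubated with 30 µM Z-FR-AMC in 10 mM sodium acetate pH 5.0 with 1 mM DTT, co-incubated with inhibitor concentrations, 45 min at 37 °C. AMC release read by fluorescence. Substrate self-degradation and DMSO ≤1% controls.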

[12] = biological target: Cruzipain (Trypanosoma cruzi) (UniProt P25779); assay: Potency index, ratio of compound IC50 to E-64 IC50 for inhibition of Trypanosoma cruzi cruzipain
Trypanosoma cruzi [13] = assay: Trypanocidal activity against intracellular amastigote stage of Trypanosoma cruzi Y strain infected in Swiss webster cardiac cells assessed as reduction in parasite viability
Cruzipain [14] = biological target: T1, Cruzipain; assay: Irreversible inhibition of Trypanosoma cruzi cruzipain

T1 sequence (P25779 whole entry): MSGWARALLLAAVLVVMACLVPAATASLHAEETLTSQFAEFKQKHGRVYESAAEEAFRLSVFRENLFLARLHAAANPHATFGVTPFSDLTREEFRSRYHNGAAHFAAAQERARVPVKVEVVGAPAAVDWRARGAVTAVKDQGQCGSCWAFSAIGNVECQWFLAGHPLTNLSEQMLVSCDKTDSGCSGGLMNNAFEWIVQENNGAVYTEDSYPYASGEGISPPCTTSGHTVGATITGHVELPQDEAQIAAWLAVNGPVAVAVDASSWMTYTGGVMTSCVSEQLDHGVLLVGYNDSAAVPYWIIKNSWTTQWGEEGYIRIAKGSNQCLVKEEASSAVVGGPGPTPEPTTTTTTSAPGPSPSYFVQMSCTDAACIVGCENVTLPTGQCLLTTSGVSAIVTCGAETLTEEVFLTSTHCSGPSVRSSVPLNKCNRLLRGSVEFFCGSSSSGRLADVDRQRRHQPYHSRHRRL
Sequence of Cruzipain (Trypanosoma cruzi) (P25779 123-467 limits assumed): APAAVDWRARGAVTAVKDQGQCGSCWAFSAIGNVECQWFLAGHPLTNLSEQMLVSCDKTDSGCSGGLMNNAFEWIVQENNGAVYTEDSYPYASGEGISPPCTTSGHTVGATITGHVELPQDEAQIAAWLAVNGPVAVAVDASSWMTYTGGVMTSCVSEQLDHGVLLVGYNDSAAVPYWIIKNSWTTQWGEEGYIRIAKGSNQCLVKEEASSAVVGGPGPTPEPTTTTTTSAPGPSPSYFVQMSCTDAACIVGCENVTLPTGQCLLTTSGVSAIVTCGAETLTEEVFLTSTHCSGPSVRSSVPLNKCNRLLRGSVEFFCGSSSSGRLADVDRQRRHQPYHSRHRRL

Nc1c(C2=NCCCN2)cnn1-c1ccc(Cl)cc1
CC50 at 72 h [1]: > 500 µM | IC50 (Trypanosoma cruzi [2]): > 100 µM | IC90 (Trypanosoma cruzi [2]): > 100 µM | IC50 (Trypanosoma cruzi [3]): > 100 µM | IC90 (Trypanosoma cruzi [3]): > 100 µM | IC50 (Trypanosoma cruzi [4]): > 100 µM | IC90 (Trypanosoma cruzi [4]): > 100 µM

Nc1c(C2=NCCN2)cnn1-c1ccc(F)cc1
CC50 at 72 h [1]: > 500 µM | IC50 (Trypanosoma cruzi [2]): > 100 µM | IC90 (Trypanosoma cruzi [2]): > 100 µM | IC50 (Trypanosoma cruzi [3]): > 100 µM | IC90 (Trypanosoma cruzi [3]): > 100 µM | IC50 (Trypanosoma cruzi [4]): > 100 µM | IC90 (Trypanosoma cruzi [4]): > 100 µM

Nc1c(C2=NCCN2)cnn1-c1cccc(Br)c1
CC50 at 72 h [1]: 352 µM | IC50 (Trypanosoma cruzi [2]): 27.7 µM | IC90 (Trypanosoma cruzi [2]): > 100 µM | IC50 (Trypanosoma cruzi [3]): > 100 µM | IC90 (Trypanosoma cruzi [3]): > 100 µM | selectivity ratio [5]: 12.7 | selectivity ratio [6]: 5.2 | IC50 (Trypanosoma cruzi [4]): 67.4 µM | IC90 (Trypanosoma cruzi [4]): > 100 µM

Nc1c(C2=NCCCN2)cnn1-c1ccc(Br)cc1
CC50 at 72 h [1]: > 500 µM | IC50 (Trypanosoma cruzi [2]): > 100 µM | IC90 (Trypanosoma cruzi [2]): > 100 µM | IC50 (Trypanosoma cruzi [3]): > 100 µM | IC90 (Trypanosoma cruzi [3]): > 100 µM | IC50 (Trypanosoma cruzi [4]): > 100 µM | IC90 (Trypanosoma cruzi [4]): > 100 µM

Nc1c(C2=NCCN2)cnn1-c1cc(Cl)cc(Cl)c1
CC50 at 72 h [1]: 257 µM | IC50 (Trypanosoma cruzi [2]): 30.9 µM | IC90 (Trypanosoma cruzi [2]): > 100 µM | IC50 (Trypanosoma cruzi [3]): 9.5 µM | IC90 (Trypanosoma cruzi [3]): 28.9 µM | selectivity ratio [5]: 8.3 | selectivity ratio [7]: 27.1 | selectivity ratio [6]: 15.6 | CC50 at 72 h [8]: 379 µM | selectivity ratio [9]: 30.3 | Ratio (Trypanosoma cruzi [10]): 4.4 | IC50 (Cruzipain [11]): 24 µM | Ratio IC50 [12]: 8 | IC50 (Trypanosoma cruzi [13]): 12.5 µM | IC50 (Trypanosoma cruzi [4]): 16.5 µM | IC90 (Trypanosoma cruzi [4]): 29.9 µM

Nc1c(C2=NCCCN2)cnn1-c1ccccc1
CC50 at 72 h [1]: > 500 µM | IC50 (Trypanosoma cruzi [2]): > 100 µM | IC90 (Trypanosoma cruzi [2]): > 100 µM | IC50 (Trypanosoma cruzi [3]): > 100 µM | IC90 (Trypanosoma cruzi [3]): > 100 µM | IC50 (Trypanosoma cruzi [4]): > 100 µM | IC90 (Trypanosoma cruzi [4]): > 100 µM

COc1ccc(-n2ncc(C3=NCCN3)c2N)cc1
CC50 at 72 h [1]: > 500 µM | IC50 (Trypanosoma cruzi [2]): > 100 µM | IC90 (Trypanosoma cruzi [2]): > 100 µM | IC50 (Trypanosoma cruzi [3]): > 100 µM | IC90 (Trypanosoma cruzi [3]): > 100 µM | selectivity ratio [6]: > 7.9 | IC50 (Trypanosoma cruzi [4]): 63.4 µM | IC90 (Trypanosoma cruzi [4]): > 100 µM

Nc1c(C2=NCCCN2)cnn1-c1cccc(Cl)c1
CC50 at 72 h [1]: > 500 µM | IC50 (Trypanosoma cruzi [2]): > 100 µM | IC90 (Trypanosoma cruzi [2]): > 100 µM | IC50 (Trypanosoma cruzi [3]): > 100 µM | IC90 (Trypanosoma cruzi [3]): > 100 µM | IC50 (Trypanosoma cruzi [4]): > 100 µM | IC90 (Trypanosoma cruzi [4]): > 100 µM

CC(C)C[C@H](NC(=O)[C@@H]1O[C@H]1C(=O)O)C(=O)NCCCCN=C(N)N
IC50 (Cruzipain [14]): 3 µM

Nc1c(C2=NCCN2)cnn1-c1cccc(Cl)c1
CC50 at 72 h [1]: > 500 µM | IC50 (Trypanosoma cruzi [2]): 31.3 µM | IC90 (Trypanosoma cruzi [2]): > 100 µM | IC50 (Trypanosoma cruzi [3]): 53.3 µM | IC90 (Trypanosoma cruzi [3]): 81.1 µM | selectivity ratio [5]: > 15.9 | selectivity ratio [7]: 9.4 | selectivity ratio [6]: > 24.3 | IC50 (Trypanosoma cruzi [4]): 20.6 µM | IC90 (Trypanosoma cruzi [4]): 55 µM

Nc1c(C2=NCCN2)cnn1-c1ccc(Cl)c(Cl)c1
CC50 at 72 h [1]: 244 µM | IC50 (Trypanosoma cruzi [2]): 28.3 µM | IC90 (Trypanosoma cruzi [2]): > 100 µM | IC50 (Trypanosoma cruzi [3]): 10.5 µM | IC90 (Trypanosoma cruzi [3]): 29 µM | selectivity ratio [5]: 8.6 | selectivity ratio [7]: 23.3 | selectivity ratio [6]: 17.9 | CC50 at 72 h [8]: 412 µM | selectivity ratio [9]: 32.4 | Ratio (Trypanosoma cruzi [10]): 4.4 | IC50 (Cruzipain [11]): 180 µM | Ratio IC50 [12]: 60 | IC50 (Trypanosoma cruzi [13]): 12.7 µM | IC50 (Trypanosoma cruzi [4]): 13.6 µM | IC90 (Trypanosoma cruzi [4]): 30.5 µM

Nc1c(C2=NCCCN2)cnn1-c1ccc(F)cc1
CC50 at 72 h [1]: > 500 µM | IC50 (Trypanosoma cruzi [2]): > 100 µM | IC90 (Trypanosoma cruzi [2]): > 100 µM | IC50 (Trypanosoma cruzi [3]): > 100 µM | IC90 (Trypanosoma cruzi [3]): > 100 µM | IC50 (Trypanosoma cruzi [4]): > 100 µM | IC90 (Trypanosoma cruzi [4]): > 100 µM

Nc1c(C2=NCCN2)cnn1-c1ccc(Br)cc1
CC50 at 72 h [1]: > 500 µM | IC50 (Trypanosoma cruzi [2]): 52.3 µM | IC90 (Trypanosoma cruzi [2]): > 100 µM | IC50 (Trypanosoma cruzi [3]): > 100 µM | IC90 (Trypanosoma cruzi [3]): > 100 µM | selectivity ratio [5]: > 9.5 | selectivity ratio [6]: > 5.9 | IC50 (Trypanosoma cruzi [4]): 84.2 µM | IC90 (Trypanosoma cruzi [4]): > 100 µM

Nc1c(C2=NCCCN2)cnn1-c1cccc(Br)c1
CC50 at 72 h [1]: > 500 µM | IC50 (Trypanosoma cruzi [2]): > 100 µM | IC90 (Trypanosoma cruzi [2]): > 100 µM | IC50 (Trypanosoma cruzi [3]): > 100 µM | IC90 (Trypanosoma cruzi [3]): > 100 µM | IC50 (Trypanosoma cruzi [4]): > 100 µM | IC90 (Trypanosoma cruzi [4]): > 100 µM

O=C(Cn1ccnc1[N+](=O)[O-])NCc1ccccc1 [BENZNIDAZOLE]
CC50 at 72 h [1]: > 500 µM | IC50 (Trypanosoma cruzi [2]): 23.3 µM | IC90 (Trypanosoma cruzi [2]): > 100 µM | IC50 (Trypanosoma cruzi [3]): 19.1 µM | IC90 (Trypanosoma cruzi [3]): 94.1 µM | selectivity ratio [5]: > 21.4 | selectivity ratio [7]: > 26.3 | selectivity ratio [6]: > 263 | CC50 at 72 h [8]: > 500 µM | selectivity ratio [9]: > 555 | IC50 (Trypanosoma cruzi [13]): 0.9 µM | IC50 (Trypanosoma cruzi [4]): 1.9 µM | IC90 (Trypanosoma cruzi [4]): 6.9 µM

Nc1c(C2=NCCCN2)cnn1-c1ccc(Cl)c(Cl)c1
CC50 at 72 h [1]: > 500 µM | IC50 (Trypanosoma cruzi [2]): > 100 µM | IC90 (Trypanosoma cruzi [2]): > 100 µM | IC50 (Trypanosoma cruzi [3]): > 100 µM | IC90 (Trypanosoma cruzi [3]): > 100 µM | IC50 (Trypanosoma cruzi [4]): > 100 µM | IC90 (Trypanosoma cruzi [4]): > 100 µM

Nc1c(C2=NCCN2)cnn1-c1ccccc1
CC50 at 72 h [1]: > 500 µM | IC50 (Trypanosoma cruzi [2]): > 100 µM | IC90 (Trypanosoma cruzi [2]): > 100 µM | IC50 (Trypanosoma cruzi [3]): > 100 µM | IC90 (Trypanosoma cruzi [3]): > 100 µM | selectivity ratio [6]: > 5.9 | IC50 (Trypanosoma cruzi [4]): 84.2 µM | IC90 (Trypanosoma cruzi [4]): > 100 µM

Nc1c(C2=NCCCN2)cnn1-c1cc(Cl)cc(Cl)c1
CC50 at 72 h [1]: > 500 µM | IC50 (Trypanosoma cruzi [2]): > 100 µM | IC90 (Trypanosoma cruzi [2]): > 100 µM | IC50 (Trypanosoma cruzi [3]): > 100 µM | IC90 (Trypanosoma cruzi [3]): > 100 µM | IC50 (Trypanosoma cruzi [4]): > 100 µM | IC90 (Trypanosoma cruzi [4]): > 100 µM

COc1ccc(-n2ncc(C3=NCCCN3)c2N)cc1
CC50 at 72 h [1]: > 500 µM | IC50 (Trypanosoma cruzi [2]): > 100 µM | IC90 (Trypanosoma cruzi [2]): > 100 µM | IC50 (Trypanosoma cruzi [3]): > 100 µM | IC90 (Trypanosoma cruzi [3]): > 100 µM | IC50 (Trypanosoma cruzi [4]): > 100 µM | IC90 (Trypanosoma cruzi [4]): > 100 µM

Nc1c(C2=NCCN2)cnn1-c1ccc(Cl)cc1
CC50 at 72 h [1]: > 500 µM | IC50 (Trypanosoma cruzi [2]): 84.2 µM | IC90 (Trypanosoma cruzi [2]): > 100 µM | IC50 (Trypanosoma cruzi [3]): 78.9 µM | IC90 (Trypanosoma cruzi [3]): > 100 µM | selectivity ratio [5]: > 5.9 | selectivity ratio [7]: > 6.3 | IC50 (Trypanosoma cruzi [4]): > 100 µM | IC90 (Trypanosoma cruzi [4]): > 100 µM

Reference: ChEMBL document CHEMBL4359893, “Synthesis, structure-activity relationship and trypanocidal activity of pyrazole-imidazoline and new pyrazole-tetrahydropyrimidine hybrids as promising chemotherapeutic agents for Chagas disease” (Eur J Med Chem, 2019)
